Measurements taken from ChEMBL document CHEMBL1152466, “Hepatitis B virus e antigen loss during adefovir dipivoxil therapy is associated with enhanced virus-specific CD4+ T-cell reactivity” (2008).
Activity calls are given as the source filed them.

What was measured:
PBMC [1] = assay: Increase in HBV-specific IL12p70 level in HBcAg-stimulated human PBMC at 10 to 30 mg per day by ELISA; assay type: functional, cell-based
Hepatitis B virus [2] = assay: Antiviral activity against HBV infected patients assessed as ALT level at 10 to 30 mg per day after 48 weeks […]; assay type: functional
Hepatitis B virus [3] = assay: Antiviral activity against HBV infected in human assessed as reduction in serum viral DNA level at 10 to 30 mg per day after 48 weeks; assay type: functional
Homo sapiens [4] = organism: Homo sapiens; assay: Increase in HBV-specific IFN-gamma-producing CD4+ cell proliferation in patients with […] chronic hepatitis B assessed as [3H]thymidine incorporation after 16 weeks by beta counting relative to baseline; assay type: functional, organism-based
Procedure, shortened: (§1)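 Freshly isolated patient PBMC (density gradient) at 2 × 10⁶/ml in RPMI with 10% human AB serum. rHBcAg (1 μg/ml) was added to quadruplicate wells, with tetanus toxoid (0.5 μg/ml) and phytohemagglutinin (1 μg/ml) as controls. After 6 days, 0.5 μCi/well [³H]thymidine pulse and beta counting. Stimulation index = mean cpm antigen/medium. The positive cutoff was mean + 3 SD of 15–20 controls per center.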

Homo sapiens [5] = organism: Homo sapiens; assay: Increase in HBV-specific IFN-gamma-producing CD4+ cell proliferation in patients with […] chronic hepatitis B assessed as [3H]thymidine incorporation after 40 weeks by beta counting relative to baseline; assay type: functional, organism-based; procedure, shortened: as §1
Homo sapiens [6] = organism: Homo sapiens; assay: Increase in HBV-specific IFN-gamma-producing CD4+ cell proliferation in patients with […] chronic hepatitis B assessed as [3H]thymidine incorporation after 48 weeks by beta counting relative to baseline; assay type: functional, organism-based; procedure, shortened: as §1
Homo sapiens [7] = organism: Homo sapiens; assay: Increase in HBV-specific IFN-gamma-producing CD4+ cell proliferation in patients with […] chronic hepatitis B assessed as [3H]thymidine incorporation by beta counting relative to baseline; assay type: functional; procedure, shortened: as §1
PBMC [8] = assay: Increase in HBV-specific IFN-gamma production in HBcAg-stimulated human PBMC assessed as INFgamma production index at 10 to 30 mg per day after 4 weeks […]; assay type: functional
Procedure, shortened: (§2)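 PBMC at 3 × 10⁶/ml in RPMI with 10% human AB serum, cultured in quadruplicate for 6 days with or without rHBcAg (1 μg/ml). IFN-γ in cell-free supernatants (kept at −20°C) was measured by ELISA. Index = mean pg/ml IFN-γ of the four HBcAg-stimulated replicates divided by that of medium-only cultures, calculated at each protocol time point.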

PBMC [9] = assay: Increase in HBV-specific IFN-gamma production in HBcAg-stimulated human PBMC assessed as INFgamma production index at 10 to 30 mg per day after 8 weeks by […]; assay type: functional; procedure, shortened: as §2
PBMC [10] = assay: Increase in HBV-specific IFN-gamma production in HBcAg-stimulated human PBMC assessed as INFgamma production index at 10 to 30 mg per day after 16 weeks […]; assay type: functional; procedure, shortened: as §2
PBMC [11] = assay: Increase in HBV-specific IFN-gamma production in HBcAg-stimulated human PBMC assessed as INFgamma production index at 10 to 30 mg per day after 24 weeks by […]; assay type: functional; procedure, shortened: as §2
PBMC [12] = assay: Increase in HBV-specific IFN-gamma production in HBcAg-stimulated human PBMC assessed as INFgamma production index at 10 to 30 mg per day after 40 weeks by […]; assay type: functional; procedure, shortened: as §2
PBMC [13] = assay: Increase in HBV-specific IFN-gamma production in HBcAg-stimulated human PBMC assessed as INFgamma production index at 10 to 30 mg per day after 48 weeks by […]; assay type: functional; procedure, shortened: as §2
PBMC [14] = assay: Increase in HBV-specific IL8 in HBcAg-stimulated human PBMC at 10 to 30 mg per day by ELISA; assay type: functional, cell-based
PBMC [15] = assay: Increase in HBV-specific IP10 in HBcAg-stimulated human PBMC at 10 to 30 mg per day by ELISA; assay type: functional, cell-based
PBMC [16] = assay: Increase in HBV-specific Fas ligand level in HBcAg-stimulated human PBMC at 10 to 30 mg per day by ELISA; assay type: functional, cell-based
PBMC [17] = assay: Increase in HBV-specific IL2 level in HBcAg-stimulated human PBMC at 10 to 30 mg per day by ELISA; assay type: functional, cell-based
PBMC [18] = assay: Increase in HBV-specific IL5 level in HBcAg-stimulated human PBMC at 10 to 30 mg per day by ELISA; assay type: functional, cell-based
Homo sapiens [19] = organism: Homo sapiens; assay: Serum IL10 level in human at baseline at 10 to 30 mg per day by cytometric bead array

Structure (SMILES): CC(C)(C)C(=O)OCOP(=O)(COCCn1cnc2c(N)ncnc21)OCOC(=O)C(C)(C)C [ADEFOVIR DIPIVOXIL]
- Activity (PBMC [1]): inactive
- Activity (Hepatitis B virus [2]): 35 IU/ml
- Activity (Hepatitis B virus [3]): -5.3 log10CFU/ml
- Activity (Homo sapiens [4]): Active
- Activity (Homo sapiens [5]): Active
- Activity (Homo sapiens [6]): Active
- Activity (Homo sapiens [7]): 15%
- Activity (PBMC [8]): 58.9
- Activity (PBMC [9]): 184.3
- Activity (PBMC [10]): 63.9
- Activity (PBMC [11]): 26.3
- Activity (PBMC [12]): 61.5
- Activity (PBMC [13]): 18
- Activity (PBMC [14]): Active
- Activity (PBMC [15]): Active
- Activity (PBMC [16]): inactive
- Activity (PBMC [17]): inactive
- Activity (PBMC [18]): inactive
- Activity (Homo sapiens [19]): 32 pg/mL
